In ChEMBL document CHEMBL3108689, “Stilbenes as κ-selective, non-nitrogenous opioid receptor antagonists” (J Nat Prod, 2014):

Columns and labels:
[1] = target: Mu-type opioid receptor (Homo sapiens) (UniProt P35372); assay: Competitive antagonist activity against human Mu opioid receptor overexpressed in CHO cells assessed as inhibition of DAMGO-stimulated [35S]GTP-gamma-S binding by liquid scintillation counting; assay type: functional, cell-based
Method in brief: (§1)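 CHO cells overexpressing human μ, δ or κ opioid receptor; membrane homogenates (20–40 μg protein) incubated 1 h at room temperature with 0.1 nM [35S]GTP-γ-S and 1 μM GDP in 50 mM HEPES pH 7.4, in duplicate. Agonist concentration–response curves run with or without one test-compound concentration (screen at 10 μM). Filtration, scintillation counting, normalized to basal; EC50 by four-parameter logistic; Ke = [L]/(DR − 1).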

[2] = target: Delta-type opioid receptor (Homo sapiens) (UniProt P41143); assay: Competitive antagonist activity against human delta opioid receptor overexpressed in CHO cells assessed as inhibition of DPDPE-stimulated [35S]GTP-gamma-S binding by liquid scintillation counting; assay type: functional, cell-based; method in brief: as §1
[3] = target: Kappa-type opioid receptor (Homo sapiens) (UniProt P41145); assay: Competitive antagonist activity against human kappa opioid receptor overexpressed in CHO cells assessed as inhibition of U69,593-stimulated [35S]GTP-gamma-S binding by liquid scintillation counting; assay type: functional, cell-based; method in brief: as §1
[4] = organism: Homo sapiens; assay: Selectivity ratio of Ke(app) for human Mu opioid receptor to ratio of Ke(app) for human kappa opioid receptor
[5] = organism: Homo sapiens; assay: Selectivity ratio of Ke(app) for human delta opioid receptor to ratio of Ke(app) for human kappa opioid receptor

Structure (SMILES) | Ke [1] [µM] | Ke [2] [µM] | Ke [3] [µM] | Ratio [4] | Ratio [5]
CC(C)=CCC/C(C)=C/Cc1c(O)cc(/C=C/c2ccc(O)c(O)c2)cc1O | > 10 | > 10 | > 10 |  | 
CC(C)=CCC/C(C)=C/Cc1c(O)cc(O)cc1/C=C/c1ccc(O)c(O)c1CC=C(C)C | 0.57 | 2.9 | 0.2 | 2.9 | 14.5
CC(C)=CCc1c(O)cc(/C=C/c2ccc(O)c(O)c2)cc1O | > 10 | > 10 | > 10 |  | 
COc1cc(/C=C/c2ccc(OC)c(OC)c2)c(C/C=C(\C)CCC=C(C)C)c(OC)c1 | > 10 | > 10 | > 10 |  | 
CC(C)=CCC/C(C)=C/Cc1c(O)cc(O)cc1/C=C/c1ccc(O)c(O)c1 | > 10 | > 10 | > 10 |  | 
CC(C)=CCC/C(C)=C/CC/C(C)=C/Cc1c(O)cc(/C=C/c2ccc(O)cc2)cc1O | 3 | 6 | 9 | 0.33 | 0.67
CC(C)=CCc1c(O)cc(/C=C/c2ccc(O)cc2)cc1O | > 10 | > 10 | > 10 |  | 
COc1cc(/C=C/c2ccc(O)c(O)c2)c(C/C=C(\C)CCC=C(C)C)c(OC)c1 | > 10 | > 10 | > 10 |  | 

Results, then the molecule that gave them:

Ke [1] [µM] | Ke [2] [µM] | Ke [3] [µM] | Ratio [4] | Ratio [5] | Structure (SMILES)
> 10 | > 10 | > 10 |  |  | COc1cc(/C=C/c2ccc(OC)c(O)c2CC=C(C)C)c(C/C=C(\C)CCC=C(C)C)c(OC)c1
> 10 | > 10 | 0.15 | > 67 | > 67 | COc1cc(/C=C/c2cc(O)c(O)c(CC=C(C)C)c2)c(C/C=C(\C)CCC=C(C)C)c(OC)c1
> 10 | > 10 | > 10 |  |  | COc1cc(/C=C/c2ccc(OC)c(OC)c2CC=C(C)C)c(C/C=C(\C)CCC=C(C)C)c(OC)c1
